# Experimental data: ChEMBL document CHEMBL1126589, “Substituted 3-(phenylmethyl)-1H-indole-5-carboxamides and 1-(phenylmethyl)indole-6-carboxamides as potent, selective, orally active antagonists of the peptidoleukotrienes” (J Med Chem, 1993)
# Test system: not listed separately
# Assay: ED50 ratio of LTD4 peroral administration / LTD4 intravenous administration
# Assay type: functional
# Conditions: not given
# Summary of the method: (§1)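 Conscious guinea pigs challenged with LTD4 ("dyspnea" model) after oral or intravenous dosing; percent protection from LTD4-induced dyspnea plotted against dose to derive ED50; po/iv ratio taken from the oral and intravenous ED50 values.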
row,SMILES,Ratio
1,CCC(CC)CNC(=O)c1ccc2c(c1)c(Cc1ccc(C(=O)NS(=O)(=O)c3ccccc3C)cc1OC)cn2C,14
2,CCCn1cc(Cc2ccc(C(=O)NS(=O)(=O)c3ccccc3C)cc2OC)c2cc(C(=O)NCC(C)C)ccc21,456

# Test system: Cavia porcellus
# Assay: Effective dose against LTD4-induced bronchoconstriction in guinea pig after intravenous administration
# Assay type: functional
# Conditions: not given
# Summary of the method: as §1
row,SMILES,ED50
1,C=CCn1cc(Cc2ccc(C(=O)NS(=O)(=O)c3ccccc3C)cc2OC)c2cc(C(=O)NCC3CCCC3)ccc21,0.03 µmol/kg
2,CCC(CC)CNC(=O)c1ccc2c(c1)c(Cc1ccc(C(=O)NS(=O)(=O)c3ccccc3C)cc1OC)cn2C,1.09 µmol/kg
3,CCCn1cc(Cc2ccc(C(=O)NS(=O)(=O)c3ccccc3C)cc2OC)c2cc(C(=O)NCC(C)C)ccc21,0.07 µmol/kg

# Test system: Rattus norvegicus
# Assay: Integrated area under the blood concentration vs time curve for the period 0-24 hr postdose of 1 mg/kg in rat
# Assay type: ADME, organism-based
# Set-up: time < 24 hr, dose 1 mg/kg
# Conditions: in vivo
row,AUC,SMILES
1,5740 ng·h/mL,CCC(CC)CNC(=O)c1ccc2c(c1)c(Cc1ccc(C(=O)NS(=O)(=O)c3ccccc3C)cc1OC)cn2C

# Biological target: T1, Cysteinyl leukotriene receptor 1 (Cavia porcellus, UniProt Q2NNR5)
# T1 sequence (Q2NNR5 whole entry): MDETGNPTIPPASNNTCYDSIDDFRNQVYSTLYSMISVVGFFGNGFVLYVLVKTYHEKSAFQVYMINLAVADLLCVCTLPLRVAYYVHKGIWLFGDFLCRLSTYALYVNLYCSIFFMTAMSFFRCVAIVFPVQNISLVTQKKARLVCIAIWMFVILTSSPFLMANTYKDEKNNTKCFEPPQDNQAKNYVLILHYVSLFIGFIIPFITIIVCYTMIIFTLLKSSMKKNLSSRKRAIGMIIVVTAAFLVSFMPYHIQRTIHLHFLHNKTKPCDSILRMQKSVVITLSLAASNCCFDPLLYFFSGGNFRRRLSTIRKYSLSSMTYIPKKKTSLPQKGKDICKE
# Assay: Binding affinity to the leukotriene receptor (LTD4) from guinea pig lung parenchymal membranes assayed using [3H]LTD4 as radioligand
# Assay type: tissue-based, Lung parenchyma
# Conditions: not given
# Summary of the method: (§2)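 Displacement of [3H]LTD4 from guinea pig lung parenchymal membranes; Ki is the mean of two experiments run in duplicate with separate batches, reported as pKi (-log Ki).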
row,SMILES,Ki
1,CCC(CC)CNC(=O)c1ccc2c(C)cn(Cc3ccc(C(=O)NS(=O)(=O)c4ccccc4C)cc3OC)c2c1,2.51 nM
2,CCCCC(CC)NC(=O)c1ccc2c(c1)c(Cc1ccc(C(=O)NS(=O)(=O)c3ccccc3C)cc1OC)cn2C (centres undefined),126 nM
3,CCCCN(CCCC)C(=O)c1ccc2c(c1)c(Cc1ccc(C(=O)NS(=O)(=O)c3ccccc3C)cc1OC)cn2C,79.4 nM
4,COc1cc(C(=O)NS(=O)(=O)c2ccccc2C)ccc1Cc1cn(C)c2ccc(C(=O)NCCc3ccccc3)cc12,79.4 nM
5,COc1cc(C(=O)NS(=O)(=O)c2ccccc2C)ccc1Cc1cn(C)c2ccc(C(=O)NC3CCCCC3)cc12,100 nM
6,C=CCn1cc(Cc2ccc(C(=O)NS(=O)(=O)c3ccccc3C)cc2OC)c2cc(C(=O)NCC3CCCC3)ccc21,0.398 nM

# The next lines start with the values.
row,Ki,SMILES
1,15.8 nM,COc1cc(C(=O)NS(=O)(=O)c2ccccc2C)ccc1Cc1cn(C)c2ccc(C(=O)NCCC(C)C)cc12
2,10 nM,CCCCCC(C)CNC(=O)c1ccc2c(c1)c(Cc1ccc(C(=O)NS(=O)(=O)c3ccccc3C)cc1OC)cn2C (centres undefined)
3,2 nM,CCCn1cc(Cc2ccc(C(=O)NS(=O)(=O)c3ccccc3C)cc2OC)c2cc(C(=O)NCC(C)C)ccc21

# Test system: not listed separately
# Assay: Maximum concentration in whole blood recorded in the period 0-24 hr postdose of 1 mg/kg in rat
# Assay type: ADME, organism-based
# Set-up: dose 1 mg/kg
# Conditions: not given
row,Cmax,SMILES
1,410 ng/mL,CCC(CC)CNC(=O)c1ccc2c(c1)c(Cc1ccc(C(=O)NS(=O)(=O)c3ccccc3C)cc1OC)cn2C

# Biological target: T1, Cysteinyl leukotriene receptor 1
# Assay: Binding affinity against leukotriene receptor (LTD4) from guinea pig lung parenchymal membranes using [3H]LTD4 as radio ligand
# Assay type: tissue-based, Lung parenchyma
# Conditions: not given
# Summary of the method: as §2
row,Ki,SMILES
1,2 nM,CCC(CC)CNC(=O)c1ccc2c(c1)c(Cc1ccc(C(=O)NS(=O)(=O)c3ccccc3C)cc1OC)cn2C

# Test system: Cavia porcellus
# Assay: Effective dose against LTD4-induced bronchoconstriction in guinea pig after peroral administration
# Assay type: functional
# Conditions: po
# Summary of the method: as §1
row,SMILES,ED50
1,C=CCn1cc(Cc2ccc(C(=O)NS(=O)(=O)c3ccccc3C)cc2OC)c2cc(C(=O)NCC3CCCC3)ccc21,9.9 µmol/kg
2,CCC(CC)CNC(=O)c1ccc2c(c1)c(Cc1ccc(C(=O)NS(=O)(=O)c3ccccc3C)cc1OC)cn2C,14.7 µmol/kg
3,CCCn1cc(Cc2ccc(C(=O)NS(=O)(=O)c3ccccc3C)cc2OC)c2cc(C(=O)NCC(C)C)ccc21,31 µmol/kg

# Biological target: T2, Cysteinyl leukotriene receptor 1 (Cavia porcellus) (UniProt Q2NNR5)
# T2 sequence (whole entry): T1 sequence (Q2NNR5 whole entry)
# Assay: Binding affinity against leukotriene receptor (LTE4) from guinea pig tracheal spirals
# Assay type: tissue-based
# Conditions: not given
# Summary of the method: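 Functional antagonism in isolated guinea pig tracheal spirals contracted with LTE4 as agonist; KB derived from concentration-response curves, n = number of curves.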
row,SMILES,pKB
1,CCC(CC)CNC(=O)c1ccc2c(C)cn(Cc3ccc(C(=O)NS(=O)(=O)c4ccccc4C)cc3OC)c2c1,8.4
2,C=CCn1cc(Cc2ccc(C(=O)NS(=O)(=O)c3ccccc3C)cc2OC)c2cc(C(=O)NCC3CCCC3)ccc21,8.3

# Results, then the molecule that gave them:
row,pKB,SMILES
1,8,CCC(CC)CNC(=O)c1ccc2c(c1)c(Cc1ccc(C(=O)NS(=O)(=O)c3ccccc3C)cc1OC)cn2C
2,9.1,CCCn1cc(Cc2ccc(C(=O)NS(=O)(=O)c3ccccc3C)cc2OC)c2cc(C(=O)NCC(C)C)ccc21
